Calls of active or inactive are those of the source. The calls are words filed in the database; no cut-off is given here.
Tests used:
[1] = Selectivity index, ratio of CC50 for HFF to EC50 for […] infected in HFF
[2] = system: Human alphaherpesvirus 2; assay: Antiviral activity against HSV2 harboring frameshift mutation in TK infected in HFF after 3 days by plaque reduction assay; type: functional, organism-based; conditions: Human alphaherpesvirus 2, 72 h
Summary of the method: (§1)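 Confluent HFF monolayers (passage <10) were infected in triplicate wells at 20–30 plaques per well, with 1 h adsorption and rocking every 15 min. Six serial dilutions (top 100 μM) were made in MEM with 2% FBS and pooled human immunoglobulin. Cells were incubated 3 days and stained with crystal violet. Plaques were counted, and EC50 was interpolated from plaque reduction.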

[3] = system: Human alphaherpesvirus 2; assay: Antiviral activity against HSV2 infected in BALB/c mouse assessed mean time to virus-induced death at 10 mg/kg, po BID administered 24 hrs post infection; type: functional
[4] = system: Human gammaherpesvirus 4; assay: Antiviral activity against Epstein-Barr virus infected in human Akata cells after 72 hrs; type: functional, organism-based; conditions: human gammaherpesvirus 4, Akata
Summary of the method: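 Akata cells were kept in RPMI 1640 with 10% FBS. Compound ranged 100 to 0.032 μM. Latent cells were induced to lytic infection with 50 μg/ml goat anti-human IgG, and 4 × 10^4 cells were added per well. After 72 h, DNA was alkali/NaCl-denatured, blotted to nylon membrane, and viral DNA quantified by digoxigenin-probe hybridization with anti-hapten antibody detection.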

[5] = system: Human alphaherpesvirus 2; assay: Antiviral activity against HSV2 infected in BALB/c mouse assessed as virus-induced mortality rate at 10 mg/kg, po BID administered 24 hrs post infection; type: functional
[6] = system: Human betaherpesvirus 5; assay: Antiviral activity against human cytomegalovirus RC314 harboring UL97 K355M mutant gene infected in HFF after 8 to 10 days by plaque reduction assay; type: functional, organism-based; conditions: Human betaherpesvirus 5, RC314
Summary of the method: (§2)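 Plaque reduction in confluent HFF with six serial dilutions (top 100 μM) and no immunoglobulin added. Virus was adsorbed 1 h on triplicate wells. Cells were incubated 8 days, stained with 0.017% neutral red in PBS, and plaques counted. EC50 is the concentration reducing plaque number by 50%.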

[7] = system: Human alphaherpesvirus 2; assay: Antiviral activity against HSV2 MS infected in HFF after 3 days by plaque reduction assay; type: functional, organism-based; conditions: Human alphaherpesvirus 2, MS, 72 h
Summary of the method: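 Confluent primary HFF monolayers (passage <10), triplicate wells, virus dosed at 20–30 plaques/well. Adsorption was 1 h with rocking every 15 min. Six serial dilutions, top 100 μM, were made in MEM with 2% FBS plus pooled human immunoglobulin. After 3 days, wells were stained with 0.1% crystal violet in 20% methanol and plaques counted microscopically. EC50 was interpolated.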

[8] = system: Human alphaherpesvirus 2; assay: Antiviral activity against HSV2 infected in BALB/c mouse assessed as virus-induced mortality rate at […], po BID administered 24 hrs post infection; type: functional
[9] = system: Human betaherpesvirus 5; assay: Antiviral activity against human cytomegalovirus VR4955 harboring UL54 T700A mutant gene infected in HFF after 8 to 10 days by plaque reduction assay; type: functional, organism-based; conditions: Human betaherpesvirus 5, VR4955; summary of the method: as §2
[10] = system: Human betaherpesvirus 5; assay: Antiviral activity against human cytomegalovirus PFAB300 harboring UL54 L724V mutant gene infected in HFF after 8 to 10 days by plaque reduction assay; type: functional, organism-based; conditions: Human betaherpesvirus 5, PFAB300; summary of the method: as §2
[11] = system: Human alphaherpesvirus 2; assay: Antiviral activity against HSV2 infected in BALB/c mouse assessed mean time to virus-induced death at 30 mg/kg, po BID administered 24 hrs post infection; type: functional
[12] = Cytotoxicity against HFF after 3 days by MTS assay; type: cell-based; conditions: human, HFF cells
[13] = system: Human alphaherpesvirus 2; assay: Antiviral activity against HSV2 infected in BALB/c mouse assessed as virus-induced mortality rate at […], po BID administered 48 hrs post infection; type: functional
[14] = system: Human alphaherpesvirus 2; assay: Antiviral activity against HSV2 infected in BALB/c mouse assessed as virus-induced mortality rate at 10 mg/kg, po BID administered 48 hrs post infection; type: functional
[15] = system: Human alphaherpesvirus 2; assay: Antiviral activity against HSV2 infected in BALB/c mouse assessed mean time to virus-induced death at […], po BID administered 72 hrs post infection; type: functional
[16] = system: Human alphaherpesvirus 2; assay: Antiviral activity against HSV2 infected in BALB/c mouse assessed as virus-induced mortality rate at 10 mg/kg, po BID administered 72 hrs post infection; type: functional
[17] = system: Human betaherpesvirus 5; assay: Antiviral activity against human cytomegalovirus C8914-6 harboring UL97 I244V, L595F and UL54 L501F mutant gene infected in HFF after 8 to 10 days by plaque reduction assay; type: functional, organism-based; conditions: Human betaherpesvirus 5, C8914-6; summary of the method: as §2
[18] = Cytotoxicity against human HSB2 cells after 3 days by MTS assay; type: cell-based, CCRF-HSB-2
[19] = system: Human gammaherpesvirus 8; assay: Antiviral activity against Human herpesvirus 8 infected in human BCBL1 cells assessed as inhibition of viral replication after 7 days; type: functional, organism-based; conditions: Human gammaherpesvirus 8, BCBL1, 168 h
Summary of the method: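 BCBL1 cells in RPMI 1640 with 10% FBS, compound diluted in triplicate wells with a top concentration of 100 μM. Lytic infection was induced with phorbol 12-myristate 13-acetate at 100 ng/ml final. After 7 days at 37°C in humidified CO2, viral DNA in total DNA was measured by TaqMan qPCR. EC50 was taken as 50% reduction of viral DNA.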

[20] = system: Human alphaherpesvirus 2; assay: Antiviral activity against HSV2 infected in BALB/c mouse assessed mean time to virus-induced death at 10 mg/kg, po BID administered 72 hrs post infection; type: functional
[21] = system: Human alphaherpesvirus 2; assay: Selectivity ratio of EC50 for 4'-thioIDU-resistant HSV2 infected in HFF to EC50 for HSV2 MS infected in HFF; type: functional
[22] = system: Human alphaherpesvirus 2; assay: Antiviral activity against HSV2 MS infected in HFF assessed as inhibition of viral DNA synthesis-associated incorporation in DNA by immunofluorescence assay; type: functional, organism-based
Summary of the method: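 HFF on coverslips were infected with HSV-2 MS or the resistant isolate (MOI 0.2 PFU/cell) for 48 h. Cells were pulsed with BrdUrd or 10 μM test compound for 30 min before fixation. Incorporation was detected with a cross-reacting anti-BrdUrd monoclonal antibody, infected cells with anti-155-kDa nucleocapsid antibody, and nuclei with DAPI.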

[23] = Selectivity index, ratio of CC50 for HFF to EC50 for VZV Ellan infected in HFF
[24] = system: Human alphaherpesvirus 2; assay: Antiviral activity against HSV2 13077 harboring TK R223H mutant gene infected in HFF after 3 days by plaque reduction assay; type: functional, organism-based; conditions: Human alphaherpesvirus 2, 13077, 72 h; summary of the method: as §1
[25] = system: Human betaherpesvirus 5; assay: Antiviral activity against human cytomegalovirus 759D100 harboring deletion mutation in UL97 gene and UL54 A987G mutant gene infected in HFF after 8 to 10 days by plaque reduction assay; type: functional, organism-based; conditions: Human betaherpesvirus 5, 759D100; summary of the method: as §2

**Q.** With `O=c1[nH]c(=O)n([C@H]2C[C@H](O)[C@@H](CO)S2)cc1I` as the molecule, how does the Ratio CC50/EC50 [1] read?
**A.** The Ratio CC50/EC50 was > 1250.

**Q.** What about the EC50 [2] of the same molecule?
**A.** Its EC50 is 77 µM.

**Q.** What about the Time [3] of the same molecule?
**A.** Its Time is 9.8 days.

**Q.** And the EC50 [4]?
**A.** The EC50 was > 0.16 µM.

**Q.** What about the Activity [5] of the same molecule?
**A.** The Activity was 67%.

**Q.** And the EC50 [6]?
**A.** The EC50 was 6.5 µM.

**Q.** And the EC50 [7]?
**A.** The EC50 was 0.45 µM.

**Q.** And the Activity [8]?
**A.** The Activity was 100%.

**Q.** And the EC50 [9]?
**A.** The EC50 was 8 µM.

**Q.** What about the EC50 [10] of the same molecule?
**A.** Its EC50 is 25 µM.

**Q.** What about the Time [11] of the same molecule?
**A.** Its Time is 12.1 days.

**Q.** What about the CC50 at 72 h [12] of the same molecule?
**A.** The CC50 at 72 h was > 70 µM.

**Q.** What about the Activity [13] of the same molecule?
**A.** Its Activity is 93%.

**Q.** And the Activity [14]?
**A.** Its Activity is 73%.

**Q.** And the Time [15]?
**A.** The Time was 10 days.

**Q.** What about the Activity [16] of the same molecule?
**A.** The Activity was 73%.

**Q.** What about the EC50 [17] of the same molecule?
**A.** Its EC50 is 43 µM.

**Q.** And the CC50 at 72 h [18]?
**A.** The CC50 at 72 h was > 100 µM.

**Q.** And the EC50 [19]?
**A.** Its EC50 is > 4 µM.

**Q.** What about the Time [20] of the same molecule?
**A.** The Time was 10.7 days.

**Q.** What about the “Ratio EC50” value [21] of the same molecule?
**A.** The value was 108.

**Q.** And the inhibition [22]?
**A.** The inhibition was “Active”.

**Q.** And the Ratio CC50/EC50 [23]?
**A.** The Ratio CC50/EC50 was 35.

**Q.** And the EC50 [24]?
**A.** The EC50 was > 343 µM.

**Q.** And the EC50 [25]?
**A.** Its EC50 is 14 µM.

— ChEMBL document CHEMBL1649277, “Inhibition of herpesvirus replication by 5-substituted 4'-thiopyrimidine nucleosides” (Antimicrob Agents Chemother, 2009)
